Key:
[1] = Selectivity ratio of km rat nNOS to km mouse iNOS by Michaelis-Menten equation analysis
[2] = Selectivity ratio of km for bovine eNOS to km for mouse iNOS by Michaelis-Menten equation analysis
[3] = molecular target: T1, Nitric oxide synthase, inducible (Mus musculus) (UniProt P29477); assay: Inhibition of mouse iNOS assessed as nitric oxide-mediated oxidation of haemoglobin-A0 at 300 uM using L-arginine by haemoglobin capture assay
T1 sequence (whole entry): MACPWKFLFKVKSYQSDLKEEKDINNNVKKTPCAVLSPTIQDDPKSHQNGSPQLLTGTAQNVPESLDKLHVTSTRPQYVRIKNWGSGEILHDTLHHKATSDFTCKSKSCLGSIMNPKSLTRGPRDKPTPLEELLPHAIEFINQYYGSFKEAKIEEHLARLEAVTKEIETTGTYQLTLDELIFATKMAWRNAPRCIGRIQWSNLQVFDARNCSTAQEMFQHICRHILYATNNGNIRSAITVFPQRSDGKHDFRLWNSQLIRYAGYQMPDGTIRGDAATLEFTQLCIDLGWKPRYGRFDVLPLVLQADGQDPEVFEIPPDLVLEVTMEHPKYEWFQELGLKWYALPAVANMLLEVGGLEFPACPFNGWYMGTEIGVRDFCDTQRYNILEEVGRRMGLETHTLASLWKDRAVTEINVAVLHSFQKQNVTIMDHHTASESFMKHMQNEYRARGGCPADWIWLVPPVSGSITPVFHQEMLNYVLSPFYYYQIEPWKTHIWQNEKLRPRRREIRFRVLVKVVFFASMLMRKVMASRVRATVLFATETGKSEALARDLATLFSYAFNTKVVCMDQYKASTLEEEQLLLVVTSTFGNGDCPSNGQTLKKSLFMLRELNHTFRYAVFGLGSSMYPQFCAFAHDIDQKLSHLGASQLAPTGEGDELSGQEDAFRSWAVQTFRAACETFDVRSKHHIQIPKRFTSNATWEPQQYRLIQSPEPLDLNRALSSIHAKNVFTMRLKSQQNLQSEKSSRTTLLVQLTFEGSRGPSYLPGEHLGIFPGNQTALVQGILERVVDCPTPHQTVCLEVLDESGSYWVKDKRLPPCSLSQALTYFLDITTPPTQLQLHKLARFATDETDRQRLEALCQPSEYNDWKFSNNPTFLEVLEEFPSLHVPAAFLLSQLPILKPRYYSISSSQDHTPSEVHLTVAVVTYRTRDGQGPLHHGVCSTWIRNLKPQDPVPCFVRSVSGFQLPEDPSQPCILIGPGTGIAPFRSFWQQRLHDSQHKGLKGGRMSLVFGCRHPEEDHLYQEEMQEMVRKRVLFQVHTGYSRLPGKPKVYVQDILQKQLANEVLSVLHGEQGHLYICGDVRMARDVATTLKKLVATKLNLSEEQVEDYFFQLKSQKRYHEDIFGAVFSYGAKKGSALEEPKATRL
How it was run: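 Murine iNOS inhibition was measured against L-arginine as substrate in a hemoglobin capture assay at 30 °C, without calcium or calmodulin. The mix held NADPH, 0.125 mg/mL ferrous hemoglobin-A₀ and H₄B in 100 mM HEPES (pH 7.5). Enzyme addition initiated the reaction, and NO-mediated oxidation was monitored at 401 nm.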

[4] = molecular target: Nitric oxide synthase 1 (Rattus norvegicus) (UniProt P29476); assay: Inhibition of rat nNOS assessed as nitric oxide-mediated oxidation of haemoglobin-A0 at 300 uM using L-arginine by haemoglobin capture assay
How it was run: (§1)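 For eNOS (bovine) and nNOS (rat), inhibition was tested as the effect of compound on L-arginine turnover, by hemoglobin capture at 30 °C. Buffer was 100 mM HEPES (pH 7.5) with 1.0 mM CaCl₂, 600 unit/mL calmodulin, NADPH, 0.125 mg/mL ferrous hemoglobin-A₀ and H₄B. Reactions were started with enzyme, and hemoglobin-A₀ oxidation was read at 401 nm.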

[5] = molecular target: T2, Nitric oxide synthase 3 (Bos taurus) (UniProt P29473); assay: Inhibition of bovine eNOS assessed as nitric oxide-mediated oxidation of haemoglobin-A0 at 300 uM using L-arginine by haemoglobin capture assay; how it was run: as §1
T2 sequence (whole entry): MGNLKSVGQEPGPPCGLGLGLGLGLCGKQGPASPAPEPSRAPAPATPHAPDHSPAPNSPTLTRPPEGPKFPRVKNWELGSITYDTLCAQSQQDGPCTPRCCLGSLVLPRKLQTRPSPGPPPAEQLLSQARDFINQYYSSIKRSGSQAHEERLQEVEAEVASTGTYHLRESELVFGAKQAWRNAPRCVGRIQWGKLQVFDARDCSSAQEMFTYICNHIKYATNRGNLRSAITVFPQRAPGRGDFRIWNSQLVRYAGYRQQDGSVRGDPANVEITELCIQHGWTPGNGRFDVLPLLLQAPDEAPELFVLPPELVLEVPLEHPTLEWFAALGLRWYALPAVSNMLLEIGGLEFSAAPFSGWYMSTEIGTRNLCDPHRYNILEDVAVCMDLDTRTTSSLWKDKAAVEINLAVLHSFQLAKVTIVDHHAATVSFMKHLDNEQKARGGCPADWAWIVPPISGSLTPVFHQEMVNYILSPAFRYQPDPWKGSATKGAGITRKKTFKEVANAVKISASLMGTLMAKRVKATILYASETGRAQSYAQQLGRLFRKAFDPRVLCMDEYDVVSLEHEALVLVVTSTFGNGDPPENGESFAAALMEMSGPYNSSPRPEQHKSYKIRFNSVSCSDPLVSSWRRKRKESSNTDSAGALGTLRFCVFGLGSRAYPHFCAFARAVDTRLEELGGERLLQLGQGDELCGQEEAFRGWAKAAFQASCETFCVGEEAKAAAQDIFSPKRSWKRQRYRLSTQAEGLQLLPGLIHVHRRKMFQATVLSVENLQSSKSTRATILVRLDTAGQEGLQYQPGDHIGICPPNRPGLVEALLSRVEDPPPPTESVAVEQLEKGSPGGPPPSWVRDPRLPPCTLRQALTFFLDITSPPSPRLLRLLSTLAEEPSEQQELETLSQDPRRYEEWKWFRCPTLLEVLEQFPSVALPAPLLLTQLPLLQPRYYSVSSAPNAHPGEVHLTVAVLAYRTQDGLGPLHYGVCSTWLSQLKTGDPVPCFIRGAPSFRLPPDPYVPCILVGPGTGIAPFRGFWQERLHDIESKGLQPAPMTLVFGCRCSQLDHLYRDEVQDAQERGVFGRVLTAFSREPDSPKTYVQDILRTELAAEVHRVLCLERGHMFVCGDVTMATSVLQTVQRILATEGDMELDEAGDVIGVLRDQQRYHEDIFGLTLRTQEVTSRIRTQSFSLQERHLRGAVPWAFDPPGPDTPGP

Sequence of Nitric oxide synthase 1 (Rattus norvegicus) (P29476 whole entry): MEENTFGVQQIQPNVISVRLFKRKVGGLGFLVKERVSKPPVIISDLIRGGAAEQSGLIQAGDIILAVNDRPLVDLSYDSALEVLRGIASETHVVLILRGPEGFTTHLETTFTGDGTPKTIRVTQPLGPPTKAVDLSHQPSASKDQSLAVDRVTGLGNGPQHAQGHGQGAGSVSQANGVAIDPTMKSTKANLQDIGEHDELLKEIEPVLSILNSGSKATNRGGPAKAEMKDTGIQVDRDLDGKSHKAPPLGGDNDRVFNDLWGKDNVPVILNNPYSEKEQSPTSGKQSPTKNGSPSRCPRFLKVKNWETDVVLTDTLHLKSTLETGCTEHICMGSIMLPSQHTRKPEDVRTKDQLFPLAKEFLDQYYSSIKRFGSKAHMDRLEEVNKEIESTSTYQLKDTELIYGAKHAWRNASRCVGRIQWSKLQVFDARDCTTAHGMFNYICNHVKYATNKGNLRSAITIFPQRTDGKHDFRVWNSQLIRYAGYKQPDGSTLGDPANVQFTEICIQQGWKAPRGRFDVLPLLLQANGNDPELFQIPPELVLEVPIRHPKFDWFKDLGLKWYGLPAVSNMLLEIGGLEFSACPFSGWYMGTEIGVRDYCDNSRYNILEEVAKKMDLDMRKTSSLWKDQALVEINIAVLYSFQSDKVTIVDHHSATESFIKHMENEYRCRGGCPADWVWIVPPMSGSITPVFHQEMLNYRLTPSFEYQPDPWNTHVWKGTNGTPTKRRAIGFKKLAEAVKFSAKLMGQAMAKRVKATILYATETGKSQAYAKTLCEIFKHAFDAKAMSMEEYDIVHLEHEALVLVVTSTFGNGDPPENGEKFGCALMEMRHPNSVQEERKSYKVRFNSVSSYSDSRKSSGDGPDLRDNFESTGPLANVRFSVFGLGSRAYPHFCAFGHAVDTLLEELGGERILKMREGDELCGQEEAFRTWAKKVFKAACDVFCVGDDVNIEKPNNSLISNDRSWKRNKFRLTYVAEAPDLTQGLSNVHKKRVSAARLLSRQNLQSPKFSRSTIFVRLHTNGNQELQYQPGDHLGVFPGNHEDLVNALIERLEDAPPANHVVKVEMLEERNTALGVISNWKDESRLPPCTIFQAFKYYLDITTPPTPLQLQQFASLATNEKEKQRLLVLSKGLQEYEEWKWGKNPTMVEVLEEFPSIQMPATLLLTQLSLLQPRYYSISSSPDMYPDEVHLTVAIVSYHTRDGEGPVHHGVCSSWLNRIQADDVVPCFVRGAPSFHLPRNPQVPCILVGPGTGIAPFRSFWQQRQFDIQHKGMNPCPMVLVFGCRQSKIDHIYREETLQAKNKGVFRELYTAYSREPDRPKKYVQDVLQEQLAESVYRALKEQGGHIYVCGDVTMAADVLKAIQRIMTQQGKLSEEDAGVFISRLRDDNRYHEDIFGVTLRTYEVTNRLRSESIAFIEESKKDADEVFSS

N=C(N)NCCC[C@H](N)C(=O)O
Ratio [1]: 3.5
Ratio [2]: 8.6

N=C(N)NC[C@H]1C[C@H]1[C@H](N)C(=O)O
Ratio [1]: 2.3
Ratio [2]: 3.6

N=C(N)NC[C@@H]1C[C@@H]1[C@H](N)C(=O)O
inhibition [3]: 22%
inhibition [4]: 30%
inhibition [5]: 16%

N=C(N)NC[C@H]1C[C@@H]1[C@H](N)C(=O)O
Ratio [1]: 2.6
Ratio [2]: 5.6

N=C(N)NC[C@@H]1C[C@@H]1[C@@H](N)C(=O)O
inhibition [3]: 24%
inhibition [4]: 10%
inhibition [5]: 4%

N=C(N)NC[C@H]1C[C@@H]1[C@@H](N)C(=O)O
inhibition [3]: 19%
inhibition [4]: 5%
inhibition [5]: 23%

N=C(N)NC[C@@H]1C[C@H]1[C@H](N)C(=O)O
inhibition [3]: 26%
inhibition [4]: 16%
inhibition [5]: 45%

N=C(N)NC[C@H]1C[C@H]1[C@@H](N)C(=O)O
inhibition [3]: 14%
inhibition [4]: 30%
inhibition [5]: 27%

N=C(N)NC[C@@H]1C[C@H]1[C@@H](N)C(=O)O
inhibition [3]: 19%
inhibition [4]: 13%
inhibition [5]: 4%
